Measured values gathered from unrelated publications.
Each line is one published result; the experiments were not run side by side.
Read-out: enzyme activity
Action: inhibitor
CDK2 with cyclin E: Cyclin-dependent kinase 2, with cyclin E (CDK2, Homo sapiens, UniProt P24941)
CDK2 with cyclin A: Cyclin-dependent kinase 2, with cyclin A (CDK2, Homo sapiens, UniProt P24941)

| Structure (SMILES) | target | method | tested at | remaining activity [%] |
| --- | --- | --- | --- | --- |
| Cc1cnc(NC2CCOCC2)nc1-n1cnc(C(=O)NC(CN)c2cc(F)cc(Cl)c2)c1 (stereo not shown) | CDK2 with cyclin E | radiometric | 1 µM | 3 |
| COc1cc(Cl)c(C(=O)N[C@@H](CN[C@H]2CC[C@@H](N)CC2)Cc2ccc(C#N)cc2)cc1-c1ccc(CN[C@H](C)c2ccc(C)cc2)o1 | CDK2 with cyclin E | – | 1 µM | 90 |
| Cc1sc(C(=O)NC2COC2)cc1-n1cc(NC(=O)Nc2c(F)cccc2Cl)cn1 | CDK2 with cyclin A | – | 10 µM | 98.3 |
| Cc1ccc(C(=O)Nc2ccc(CN3CCN(C)CC3)c(C(F)(F)F)c2)cc1C#Cc1cnc2cccnn12 | Cyclin-dependent kinase 2 (CDK2, Homo sapiens, UniProt P24941) | – | 23.5 nM | 96 |
| CC(C)(O)[C@H]1CC[C@H](Nc2ccc3ncc(-c4cccc(C(F)(F)F)c4)n3n2)CC1 | CDK2 with cyclin E | – | 1 µM | 91.1 |
| CC(C)(C)C(=O)c1sc(NC2CCCCC2)nc1N | CDK2 with cyclin A | – | 10 µM | 13 |
| Cc1ccc(Nc2nccc(N(C)c3ccc4c(C)n(C)nc4c3)n2)cc1S(N)(=O)=O | CDK2 with cyclin A | – | 0.5 µM | 96.1 |
| CC(C)(C)c1nc(-c2cccc(NS(=O)(=O)c3c(F)cccc3F)c2F)c(-c2ccnc(N)n2)s1 | Cyclin-dependent kinase 2, with cyclin E1 (CDK2, Homo sapiens, UniProt P24941) | radiometric | 1 µM | 90 |
| O=C(Nc1cnn(-c2csc(C(=O)NC3COC3)c2)c1)Nc1ccccc1Cl | Cyclin-dependent kinase 2, with cyclin O (CDK2, Homo sapiens, UniProt P24941) | – | 5 µM | 93.2 |
| FC(F)c1nc2ccccc2n1-c1nc(N2CCOCC2)nc(N2CCOCC2)n1 | CDK2 with cyclin A | – | 10 µM | 77 |
| COc1cc(Nc2cnc(C#N)c(O[C@H](C)CN(C)C)n2)ncc1-c1cnn(C)c1 | CDK2 with cyclin A | radiometric | 1 µM | 114 |
| CC(C)(C)c1nc2c(s1)c1nc(N)ncc1c1ccc(NS(=O)(=O)c3c(F)cccc3F)c(F)c12 | Cyclin-dependent kinase 2, with cyclin A2 (CDK2, Homo sapiens, UniProt P24941) | radiometric | 1 µM | 70 |
| O=C(Nc1cnn(-c2csc(C(=O)NC3COC3)c2)c1)Nc1c(F)cccc1Cl | Cyclin-dependent kinase 2, with cyclin A1 (CDK2, Homo sapiens, UniProt P24941) | – | 5 µM | 94.2 |
